We go through 14 molecules from ChEMBL document CHEMBL5584259, “NMR-Guided Isolation of Anti-inflammatory Carabranolides from the Fruits of Carpesium abrotanoides L” (J Nat Prod, 2024).

Series [1] concerns RAW264.7. Description: Antiinflammatory activity in mouse RAW264.7 cells assessed as inhibition of LPS-induced iNOS protein expression incubated for 24 hrs by Western blot analysis. It is filed as functional, cell-based. The conditions noted are these: dose 5-20 µM. In outline:
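Cells seeded at 5 × 10^5/well, exposed to compound at 10, 20, 40 μM or dexamethasone 5 μM, then LPS 0.5 μg/mL for 24 h. RIPA lysates run on 8% SDS-PAGE, transferred to PVDF. Probed overnight at 4 °C for iNOS with GAPDH as loading control, then secondary antibody 1 h at room temperature.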

In series [2] the test system is RAW264.7. Description: Cytotoxicity against mouse RAW264.7 cells assessed as reduction in cell viability up to 20 uM incubated for 24 hrs by MTT assay. It counts as toxicity, cell-based. The note with it: raw264.7, 24 h. Summed up:
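Viability read by MTT in parallel with the NO assay: RAW264.7 at 1 × 10^5/well, compound at 1.25–20 μM in triplicate, LPS 100 ng/mL for 24 h.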
(Tetrazolium assays rely on reduction of a dye to a coloured formazan, in cell work by metabolically active cells.)

Series [3] concerns RAW264.7. Nature of the series: Antiinflammatory activity in mouse RAW264.7 cells assessed as inhibition of LPS-induced NO production incubated for 24 hrs by Griess reagent based assay. It counts as functional, cell-based. The note with it: for IC50: RAW264.7, 24 h. In outline:
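RAW264.7 (ATCC) grown in DMEM + 10% FBS, 37 °C, 5% CO2. Cells at 1 × 10^5/well treated with compound or dexamethasone at 1.25, 2.5, 5, 10, 20 μM in triplicate, then stimulated with LPS 100 ng/mL for 24 h. Supernatant nitrite measured with Griess reagent, absorbance 550 nm; IC50 from concentration series.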
(Nitrite, measured by Griess reagent, commonly stands in for NO production.)

Structures are written as SMILES.

As usually defined, the IC50 is the midpoint of a concentration-inhibition curve. Regarding `C=C1C(=O)O[C@@H]2C[C@]3(C)[C@@H](CC[C@@H](C)OC(C)=O)[C@@H]3C[C@H]12`, the inhibition entry in the series on RAW264.7 [1] is “Dose-Dependent Effect”. Further, in the series on RAW264.7 [2], the Activity entry is listed as “Non-Toxic”. Further, in the series on RAW264.7 [3], the inhibition entry is “Dose-Dependent Effect” and the IC50 came out at 5.64 µM.
On to `C=C1C(=O)O[C@@H]2C[C@]3(C)[C@@H](CC[C@@H](C)OC(=O)CCCC[C@H](O)/C=C/[C@@H](O)[C@H](O)CCCCCCCC)[C@@H]3C[C@H]12`, for which the Activity entry with RAW264.7 [2] is reported as “Non-Toxic”. Also, the IC50 in the series on RAW264.7 [3] amounted to 11.8 µM.
On to `C=C1C(=O)O[C@@H]2C[C@]3(C)[C@@H](CC[C@@H](C)OC(=O)CCCCCCC[C@@H]4OC(=O)C[C@H]4O)[C@@H]3C[C@H]12`, for which the inhibition result in the series on RAW264.7 [1] was “Dose-Dependent Effect”. Moreover, the Activity entry with RAW264.7 [2] is listed as “Non-Toxic”. In the series on RAW264.7 [3], the inhibition entry was “Dose-Dependent Effect” and the half-inhibitory concentration (IC50) turned out to be 8.67 µM.
Consider `C=C1C(=O)O[C@@H]2C[C@]3(C)[C@@H](CC[C@@H](C)OC(=O)CCCCCCC/C=C/C/C=C/CCCCC)[C@@H]3C[C@H]12`, for which the Activity entry in the series with RAW264.7 [2] is recorded as “Non-Toxic”. Besides, the IC50 with RAW264.7 [3] was above 20 µM.
For `C=C1C(=O)O[C@@H]2C[C@]3(C)[C@@H](CC[C@@H](C)OC(=O)CCCCCCCCCCCCCCC)[C@@H]3C[C@H]12` the same measures were “Non-Toxic” and above 20 µM.
For `C=C1C(=O)O[C@@H]2C[C@]3(C)C(CC[C@@H](C)OC(=O)C[C@@H](O)CCCCCCCCCCCCCC)[C@@H]3C[C@H]12` (stereo not given in full) the same measures were “Non-Toxic” and above 20 µM.
In the case of `C[C@@H]1C[C@H]2[C@@H]3CCC4=CC(=O)C=C[C@]4(C)[C@@]3(F)[C@@H](O)C[C@]2(C)[C@@]1(O)C(=O)CO` [DEXAMETHASONE], the IC50 in the series on RAW264.7 [3] was found to be 8.52 µM.
For the molecule `C=C1C(=O)O[C@@H]2C[C@]3(C)[C@@H](CC[C@@H](C)OC(=O)CCCC[C@@H](O)/C=C/[C@@H](O)[C@H](O)CCCCCCCC)[C@@H]3C[C@H]12`, the Activity result in the series with RAW264.7 [2] is on record as “Non-Toxic”. Besides, the IC50 in the series on RAW264.7 [3] is 11.6 µM.
Regarding `C=C1C(=O)O[C@@H]2C[C@]3(C)[C@@H](CC[C@@H](C)OC(=O)CCCCCCCCC(O)CCCCCCO)[C@@H]3C[C@H]12` (stereo not given in full), the Activity result in the series on RAW264.7 [2] is listed as “Non-Toxic”. The IC50 with RAW264.7 [3] is 9.87 µM.
Regarding `C=C1C(=O)O[C@@H]2C[C@]3(C)[C@@H](CC[C@@H](C)OC(=O)CCCCCCC[C@H]4OC(=O)C[C@H]4O)[C@@H]3C[C@H]12`, the Activity entry with RAW264.7 [2] was “Non-Toxic”. Also, the IC50 in the series on RAW264.7 [3] was 15.1 µM.
Regarding `C=C1C(=O)O[C@@H]2C[C@]3(C)[C@@H](CC[C@@H](C)OC(=O)Cc4ccc(O)cc4C)[C@@H]3C[C@H]12`, the inhibition result in the series on RAW264.7 [1] was “Dose-Dependent Effect”. The Activity entry in the series on RAW264.7 [2] was “Non-Toxic”. In the series on RAW264.7 [3], the inhibition entry is “Dose-Dependent Effect” and the IC50 worked out at 5.82 µM.
As for `C=C1C(=O)O[C@@H]2C[C@]3(C)C(CC[C@@H](C)OC(=O)CCCCCCCC(=O)O)[C@@H]3C[C@H]12` (stereo not given in full), the Activity result with RAW264.7 [2] is “Non-Toxic”. For the same molecule, the IC50 in the series on RAW264.7 [3] came to 9.35 µM.
In the case of `C=C1C(=O)O[C@@H]2C[C@]3(C)[C@@H](CC[C@@H](C)OC(=O)CC4CCC(=O)C=C4C)[C@@H]3C[C@H]12` (stereo not given in full), the inhibition entry in the series on RAW264.7 [1] and with RAW264.7 [3] was “Dose-Dependent Effect” throughout. The Activity entry in the series on RAW264.7 [2] is on record as “Non-Toxic”. In the series on RAW264.7 [3], the IC50 was 9.15 µM.
For the molecule `C=C1C(=O)O[C@@H]2C[C@]3(C)C(CC[C@@H](C)OC(=O)CCCCCCCCO)[C@@H]3C[C@H]12` (stereo not given in full), the Activity result with RAW264.7 [2] is listed as “Non-Toxic”. In addition, in the series on RAW264.7 [3], the half-maximal inhibitory concentration (IC50) was 9.75 µM.
